Measurements reported in ChEMBL document CHEMBL1914305, “Synthesis and structure-activity evaluation of isatin-β-thiosemicarbazones with improved selective activity toward multidrug-resistant cells expressing P-glycoprotein” (J Med Chem, 2011).
pIC50: −log10 of the molar value. Converted amounts (≈) assume the structure as drawn. The source made the active and inactive calls. The rule behind the calls is not given here.

How the values were obtained:
[1] = Cytotoxicity against human KB-3-1 cells after 72 hrs by MTT assay; format: functional, cell-based; conditions: KB 3-1, 72 h
Procedure, shortened: (§1)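 Grown in DMEM with 10% FBS. MTT assay: 4000 cells/well, 24 h settling, serial dilutions of drug, 72 h at 37 °C in 5% CO2. MTT in IMDM 4 h, then acidified ethanol 15 min, A570 with 690 nm background. Three experiments in triplicate. KB-V1-R comes from KB-V1 grown long-term drug-free.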

[2] = Selectivity ratio of IC50 for human KB-3-1 cells to IC50 for human KBV1 cells selected at 1 ug/mL vinblastine; format: functional
Procedure, shortened: (§2)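 Selectivity ratio: IC50 in the parental or empty-vector cells divided by IC50 in the P-gp-expressing cells (KB-V1, or ABCB1-transfected LLC-PK1). MTT assay: 4000 cells/well established for 24 h, then 72 h exposure to serially diluted drug at 37 °C, 5% CO2. MTT for 4 h, acidified ethanol lysis, A570 corrected at A690. IC50 is the concentration giving 50% of untreated absorbance, from at least three experiments.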

[3] = Cytotoxicity against vinblastine-selected human KBV1 cells after 72 hrs by MTT assay; format: functional, cell-based; conditions: KB-V1, 72 h
Procedure, shortened: as §1, with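 “background. IC50 is the concentration reducing absorbance to 50% of untreated control.” for “background.”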

NIH3T3 [4] = test: Cytotoxicity against mouse NIH/3T3 cells transfected with wild-type P-gp G185 after 72 hrs by MTT assay; format: functional, cell-based; conditions: NIH3T3, 72 h
Procedure, shortened: as §1, with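 “background. IC50 is the concentration reducing absorbance to 50% of untreated control.” for “background.”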

NIH3T3 [5] = test: Cytotoxicity against mouse NIH/3T3 cells selected at 30 ug/ml vincristine after 72 hrs by MTT assay; format: functional, cell-based; conditions: NIH3T3, 72 h, in the assay text read “30 ng/ml” for “30 ug/ml”
Procedure, shortened: as §1, with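 “background. IC50 is the concentration reducing absorbance to 50% of untreated control.” for “background.”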

CHO [6] = test: Cytotoxicity against CHO cells selected at 1 ug/mL colchicine after 72 hrs by MTT assay; format: functional, cell-based; conditions: Cricetulus griseus
Procedure, shortened: (§3)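 CHO and colchicine-selected C5 cells kept in AlphaMEM with 10% FBS. MTT assay: 4000 cells/well settled 24 h, then serially diluted drug added. Incubated 72 h at 37 °C, 5% CO2. MTT in IMDM for 4 h, then acidified ethanol lysis for 15 min. Read A570, background-corrected at 690 nm. IC50 is the concentration giving 50% of untreated absorbance. Three experiments, each in triplicate.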

NIH3T3 [7] = test: Cytotoxicity against mouse NIH/3T3 cells transfected with wild type p-glycoprotein ABCB1 selected at 600 ug/ml vincristine after 72 hrs by MTT assay; format: functional, cell-based; conditions: NIH3T3, 72 h, in the assay text read “600 ng/ml” for “600 ug/ml”
Procedure, shortened: as §1, with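 “background. IC50 is the concentration reducing absorbance to 50% of untreated control.” for “background.”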

HEK293 [8] = test: Cytotoxicity against human HEK293 cells transfected with plasmid expressing MDR1 after 72 hrs by MTT assay; format: functional, cell-based; conditions: HEK293, 72 h
Procedure, shortened: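 ABCB1-transfected HEK293 grown in DMEM with 10% FBS and 1 mg/mL G418. MTT assay: 4000 cells/well for 24 h, serial drug dilutions, 72 h at 37 °C, 5% CO2. MTT 4 h, acidified ethanol lysis, A570 corrected at 690 nm. IC50 at 50% of untreated absorbance. Three experiments in triplicate.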

CHO [9] = test: Cytotoxicity against CHO cells after 72 hrs by MTT assay; format: cell-based; conditions: Cricetulus griseus; procedure, shortened: as §3
SW-620 [10] = test: Cytotoxicity against human SW620 cells selected at 20 ng/mL adriamycin after 72 hrs by MTT assay; format: functional, cell-based; conditions: SW-620, 72 h
Procedure, shortened: (§4)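 Lines grown in RPMI with 10% FBS and 2 mM L-glutamine. MTT assay: 4000 cells/well attached 24 h before serially diluted drug, then 72 h exposure at 37 °C, 5% CO2. MTT in IMDM 4 h, lysis in acidified ethanol 15 min, absorbance 570 nm minus 690 nm. IC50 is the concentration halving untreated absorbance. Three independent experiments, each in triplicate.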

[11] = Cytotoxicity against human MES-SA cells after 72 hrs by MTT assay; format: functional, cell-based
Procedure, shortened: (§5)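 MES-SA and MES-SA/Dx5 lines kept in McCoy's 5A with 10% FBS. MTT assay: seeded at 4000 cells/well for 24 h, serial drug dilutions, 72 h at 37 °C and 5% CO2. MTT 4 h, acidified ethanol lysis, A570 corrected at 690 nm. IC50 is 50% absorbance versus untreated wells. Three separate experiments in triplicate.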

LLC-PK1 [12] = test: Cytotoxicity against pig LLC-PK1 cells after 72 hrs by MTT assay; format: cell-based; conditions: Sus scrofa, LLC-PK1, 72 h
Procedure, shortened: (§6)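 LLC-PK1 empty-vector lines grown in M199 with 10% FBS; transfected lines also in 0.5 mg/mL G418. MTT assay: 4000 cells/well for 24 h, then serially diluted drug for 72 h at 37 °C, 5% CO2. MTT 4 h, acidified ethanol, A570 minus 690 nm. IC50 is 50% of untreated absorbance. Triplicate wells, three experiments.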

OVCAR-8 = test: Cytotoxicity against human OVCAR8 cells after 72 hrs by MTT assay; format: functional, cell-based; conditions: OVCAR-8, 72 h; procedure, shortened: as §4
NIH3T3 [13] = test: Cytotoxicity against 2.4 ug/mL vincristine selected mouse NIH/3T3 cells transfected with P-gp Ser to Asp phosphorylation mutant after 72 hrs by MTT assay; format: functional, cell-based; conditions: NIH3T3, 72 h
Procedure, shortened: as §1, with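 “background. IC50 is the concentration reducing absorbance to 50% of untreated control.” for “background.”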

[14] = Cytotoxicity against human Ew36 cells after 72 hrs by MTT assay; format: functional, cell-based; conditions: Ew36, 72 h; procedure, shortened: as §4
[15] = Cytotoxicity against doxorubicin-selected human ZR-75B cells after 72 hrs by MTT assay; format: functional, cell-based; procedure, shortened: as §4
SW-620 [16] = test: Cytotoxicity against human SW620 cells after 72 hrs by MTT assay; format: functional, cell-based; conditions: SW-620, 72 h; procedure, shortened: as §4
[17] = Cytotoxicity against human Ew36 cells selected at 120 ng/mL vincristine after 72 hrs by MTT assay; format: functional, cell-based; conditions: Ew36, 72 h; procedure, shortened: as §4
NCI/ADR-RES = test: Cytotoxicity against adriamycin-selected human NCI/ADR-RES cells after 72 hrs by MTT assay; format: functional, cell-based; procedure, shortened: as §4
NIH3T3 [18] = test: Cytotoxicity against mouse NIH/3T3 cells selected at 1 ug/mL colchicine after 72 hrs by MTT assay; format: functional, cell-based; conditions: NIH3T3, 72 h
Procedure, shortened: as §1, with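 “background. IC50 is the concentration reducing absorbance to 50% of untreated control.” for “background.”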

[19] = Cytotoxicity against adriamycin-selected human MES-SA cells after 72 hrs by MTT assay; format: functional, cell-based; procedure, shortened: as §5
LLC-PK1 [20] = test: Cytotoxicity against pig LLC-PK1 cells transfected with empty vector after 72 hrs by MTT assay; format: cell-based; conditions: Sus scrofa, LLC-PK1, 72 h; procedure, shortened: as §6
NIH3T3 [21] = test: Cytotoxicity against mouse NIH/3T3 cells after 72 hrs by MTT assay; format: cell-based; conditions: NIH3T3, 72 h
Procedure, shortened: as §1, with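 “background. IC50 is the concentration reducing absorbance to 50% of untreated control.” for “background.”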

HEK293 [22] = test: Cytotoxicity against human HEK293 cells after 72 hrs by MTT assay; format: functional, cell-based; conditions: HEK293, 72 h
Procedure, shortened: as §1, with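 “background. IC50 is the concentration reducing absorbance to 50% of untreated control.” for “background.”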

[23] = Cytotoxicity against P-gp expressing human KBV1 cells after 72 hrs by MTT assay in presence of 100 nM TQR; conditions: KB-V1, 72 h
[24] = Selectivity ratio of IC50 for pig LLC-PK1 cells transfected with empty vector to IC50 for pig LLC-PK1 cells; format: ADME, cell-based, Sus scrofa; conditions: read-out: Ratio IC50; procedure, shortened: as §2
[25] = Aqueous solubility of the compound; format: physicochemical; conditions: buffer
KB-V1 = test: Cytotoxicity against P-gp expressing human KBV1 cells after 72 hrs by MTT assay in presence of 4 uM P-gp substrate Rh123; format: functional, cell-based
NCI-H460 [26] = test: Cytotoxicity against ABCG2-expressing human H460 cells at 10 uM after 72 hrs by MTT assay; format: functional, cell-based
[27] = Cytotoxicity against P-gp-negative human KB-3-1 cells after 72 hrs by MTT assay in presence of 100 nM TQR; conditions: KB 3-1, 72 h
[28] = Cytotoxicity against P-gp expressing human KBV1 revertant cells after 72 hrs by MTT assay; format: functional, cell-based; conditions: KB-V1, 72 h, in the assay text read “P-gp-negative” for “P-gp expressing”
Procedure, shortened: as §1, with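 “background. IC50 is the concentration reducing absorbance to 50% of untreated control.” for “background.”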

NCI-H460 [29] = test: Cytotoxicity against ABCG2-expressing human H460 cells at 10 to 20 uM after 72 hrs by MTT assay in presence of ABCG2 substrate 5 uM mitoxantrone; format: functional, cell-based

With `O=C1Nc2ccccc2/C1=N/NC(=S)Nc1ccc2c(c1)CCC2` as the compound, how does the pIC50 [1] read?
Its pIC50 is 5.24.

What about the “Ratio IC50” value [2] of the same compound?
The value was 2.

And the pIC50 [3]?
Its pIC50 is 5.55.

Which results are given for `O=C1Nc2ccccc2/C1=N/NC(=S)Nc1ccccc1Cl`?
pIC50 [1]: 5.65; Ratio IC50 [2]: 1.9; pIC50 [3]: 5.93

What does the source list for `COc1cccc2c1C(=O)c1c(O)c3c(c(O)c1C2=O)C[C@@](O)(C(=O)CO)C[C@@H]3O[C@H]1C[C@H](N)[C@H](O)[C@H](C)O1` [DOXORUBICIN]?
pIC50 (NIH3T3 [4]): 6.42; pIC50 (NIH3T3 [5]): 7.10; pIC50 (CHO [6]): 5.01; pIC50 (NIH3T3 [7]): 6.16; pIC50 (HEK293 [8]): 6.38; pIC50 (CHO [9]): 7.10; pIC50 (SW-620 [10]): 6.62; pIC50 [11]: 7.52; pIC50 (LLC-PK1 [12]): 4.71; pIC50 (OVCAR-8): 6.85; pIC50 (NIH3T3 [13]): 4.76; pIC50 [14]: 8.00; pIC50 [15]: 5.69; pIC50 (SW-620 [16]): 8.00; pIC50 [17]: 6.62; pIC50 (NCI/ADR-RES): 5.03; pIC50 [3]: 5.33; pIC50 (NIH3T3 [18]): 5.80; pIC50 [19]: 6.06; pIC50 (LLC-PK1 [20]): 6.70; pIC50 (NIH3T3 [21]): 7.30; pIC50 (HEK293 [22]): 8.00

With `Cc1ccc(NC(=S)N/N=C2\C(=O)Nc3ccccc32)cc1C` as the compound, how does the pIC50 [1] read?
The pIC50 was 5.36.

And the “Ratio IC50” value [2]?
Its value is 2.

And the pIC50 [3]?
The pIC50 was 5.66.

With `O=C1Nc2ccccc2/C1=N/NC(=S)Nc1cc(F)c(F)c(F)c1` as the compound, how does the pIC50 [1] read?
Its pIC50 is 5.36.

And the “Ratio IC50” value [2]?
Its value is 2.1.

What about the pIC50 [3] of the same compound?
The pIC50 was 5.67.

With `CCCC1CCC(c2ccc(NC(=S)N/N=C3\C(=O)Nc4ccccc43)cc2)CC1` (stereo not drawn) as the compound, how does the pIC50 [1] read?
Its pIC50 is 4.76.

And the “Ratio IC50” value [2]?
Its value is 1.6.

What about the pIC50 [3] of the same compound?
Its pIC50 is 4.96.

With `CC(C)(C)c1ccc(NC(=S)N/N=C2\C(=O)Nc3ccccc32)cc1` as the compound, how does the pIC50 [23] read?
The pIC50 was 5.08.

What about the selectivity ratio [24] of the same compound?
The selectivity ratio was 10.1.

And the pIC50 [1]?
Its pIC50 is 5.09.

And the “Ratio IC50” value [2]?
Its value is 14.8.

And the solubility [25]?
The solubility was 0.8 µg/mL (≈ 2.27 µM).

What about the Activity (KB-V1) of the same compound?
The Activity was “Active”.

And the pIC50 (LLC-PK1 [12])?
Its pIC50 is 5.54.

What about the Activity (NCI-H460 [26]) of the same compound?
The Activity was “Active”.

What about the pIC50 [27] of the same compound?
The pIC50 was 4.85.

What about the pIC50 [28] of the same compound?
Its pIC50 is 5.19.

And the Activity (NCI-H460 [29])?
The Activity was “Active”.

And the pIC50 [3]?
The pIC50 was 6.15.

And the pIC50 (LLC-PK1 [20])?
Its pIC50 is 4.53.

With `COc1ccccc1NC(=S)N/N=C1\C(=O)Nc2ccccc21` as the compound, how does the pIC50 [1] read?
The pIC50 was 5.30.

What about the “Ratio IC50” value [2] of the same compound?
The value was 1.8.

And the pIC50 [3]?
Its pIC50 is 5.57.
